# Assay: Toxicity liver stage against HepG2, at 10uM
# Format: cell-based
# Set-up: test concentration 10 uM, cell line HepG2-A16-CD81EGFP
# Details: human, HepG2-A16-CD81EGFP cells; read-out: INHIBITION
# Procedure, shortened: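 Uninfected HepG2-A16-CD81EGFP cells, 3 × 10^3 per well, 1536-well, plated on prespotted compound at 10 μM final, parasite-free screening media added to match infected plates; puromycin 10 μM positive, DMSO 0.5% negative; run in parallel with 48 h PbLuc assay at 37 °C, 5% CO2; viability by CellTiter-Glo luminescence, normalized to controls.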
row,Structure (SMILES),cytotoxicity at 10 µM [%]
1,Cc1cccc(-c2noc([C@@H]3Cc4nc[nH]c4CN3)n2)c1,0.442
2,c1cncc(O[C@H]2COCCN(C3CCC3)C2)c1,0.514
3,CC(C)C[C@@H]1N[C@H](C(=O)NCC2CC2)Cc2c[nH]c3cccc1c23,12.4
4,CCCNC(=O)COc1cc(C)c2c(C)nn(-c3ccccc3)c2n1,-0.295
5,O=C(CN1C(=O)CC2(CCCC2)C1=O)NCCc1nccs1,0.566
6,Cc1nc(C)c(CC(=O)NCc2ccccc2F)s1,6.23
7,CS(=O)(=O)N1CCc2ccc(=O)n(CC3CC3)c2CC1,7.25
8,O=C(c1ccc2[nH]ccc2c1)N1Cc2nc(CN3CCCC3)oc2C1,6.98
9,O=C(CC1CCN(c2cccnn2)CC1)Nc1nncs1,1.01
10,NC(=O)c1cnc(NC2CC2)nc1CCNC(=O)CC1CCCC1,3.29
11,CC(C)S(=O)(=O)NC(=O)CC(c1ccccc1)C(F)(F)F (configuration not stated),-43.9
12,COc1ccncc1NC(=O)c1[nH]nc(C(C)C)c1Br,4.04
13,O=C1CC(N(C(=O)c2csc(-c3ccccc3)n2)C2CC2)C(=O)N1 (configuration not stated),15.2
14,CN(CCOc1cccc(S(C)(=O)=O)c1)CC(F)F,13
15,CCc1ccc(C(=O)NCC2CCCN2CC)o1 (configuration not stated),0.632
16,CNC(=O)c1cccc(NC(=O)NC(C)CCc2cccn2C)c1C (configuration not stated),-1.39
17,Cc1cc(C)n(C2CN(Cc3ccc(C(=O)N4CCCC4)cc3)C2)n1,1.89
18,Cn1cc(CNC2CCc3ncnn3C2)c(-c2cccnc2)n1 (configuration not stated),-5.92
19,CC1CCc2nc(NC(=O)CN(C)C(=O)c3ccco3)sc2C1 (configuration not stated),-11.4
20,COCc1ccc(C(=O)N2CCCN(C(=O)OCC(C)C)CC2)cc1,13.4
21,CCc1ncc2c(n1)CN(Cc1cn3ccsc3n1)CC2,-8.26
22,CC(=O)NCC1CCN(C(=O)NCCc2ccc3c(c2)OCO3)CC1,-5.22
23,N#Cc1ccc(CN2CCN(C(=O)CCn3cncn3)CC2)cc1,-7.06

row,Structure (SMILES),cytotoxicity at 10 µM [%]
1,CCCC(NC(=O)c1occc1C)c1nnn[nH]1 (configuration not stated),-9.36
2,Cc1cc2n(n1)CC(CNC1CCN(c3ccccn3)CC1)CN2 (configuration not stated),6.09
3,OCCN1CCN(Cc2cc3c(cc2Br)OCCO3)CC1,7.59
4,CC(CNS(N)(=O)=O)c1ccc(F)c(F)c1 (configuration not stated),-12.1
5,Cc1n[nH]c(C)c1C1CCCN1C(=O)NC(C)(C)C (configuration not stated),-4.27
6,Cc1occc1C(=O)N1CCCN(Cc2cnn(C(C)C)c2)CC1,-5.62
7,CCc1nc(CNC2CCCc3c2cnn3CC)cs1 (configuration not stated),5.12
8,O=C(CCS(=O)(=O)C1CCCC1)NCCc1cccc(O)c1,-3.09
9,Cc1nc(CN(C)C(=O)NC(C)c2ccc3c(c2)OCCO3)cs1 (configuration not stated),-4.45
10,Cc1ccc2c(c1)OC1(NC2=O)C(=O)N(C)c2ccccc21 (configuration not stated),-23.8
11,Cn1ccc(C(=O)NCc2cccc(Cn3ccnc3)c2)cc1=O,8.42
12,Cn1c(CC2CCS(=O)(=O)C2)nnc1SCCOc1cccc(Cl)c1 (configuration not stated),14.4
13,Cc1nn(CCO)c(C)c1CNC1CCc2c(Cl)cccc21 (configuration not stated),-6.34
14,Cc1cnn(CC2CCCN2CC(=O)N(C)CCC#N)c1 (configuration not stated),7
15,COCCNC(=O)[C@]12COC[C@H]1CN(C1CCOCC1)C2,-109
16,Cc1csc(CN2C[C@@H]3COC[C@]3(C(=O)NCc3ccco3)C2)n1,-105
17,CS(=O)(=O)NCc1ncn2c1CN(CCN1CCCC1)CCC2,-74.9
18,CCOCC1CN(C(=O)Cc2ccccn2)Cc2cn(CC)nc21 (configuration not stated),5.06
19,CS(=O)(=O)NC1CCc2c(ccc(=O)n2CC2CC2)C1 (configuration not stated),4.84
20,CCN(Cc1nc(COC)no1)Cc1cccnc1NC,-43.7
21,Cc1nsc(NC(=O)NC2CCOCC2)n1,-10.1
22,Cc1nc(N2CC[C@@H](c3ccc4ccccc4c3)[C@H](O)C2)no1,-3.65
23,CC(Cn1ccnc1)NCc1csc2c1CCCC2 (configuration not stated),-3.37

row,Structure (SMILES),cytotoxicity at 10 µM [%]
1,CN(C)c1ncnc2c1CCN(S(=O)(=O)c1cccc3nsnc13)C2,4.01
2,COc1cccc(OCCn2c(C)c(C)oc2=O)c1,-7.12
3,OCCOCCNCC1(c2ccc(F)cc2)CCOC1 (configuration not stated),-147
4,OC1CCN(CCCNc2nccc(C3CCCC3)n2)CC1,-1.81
5,CN(C)c1cnn(CC(=O)N2Cc3ccccc3C2)c(=O)c1,4.52
6,c1csc(CCNc2nc(-c3ccncc3)nc3c2CCNCC3)c1,-165
7,CCC(C)N(Cc1ccncc1)Cc1cccc(Cn2cccn2)c1 (configuration not stated),-45.1
8,CN(C)Cc1cc(-c2nccn2CCc2cccnc2)ccc1O,-42.9
9,Cc1cc(N2CCCN(CCc3ccccc3)CC2)ccn1,-3.67
10,O=C1CCCN1C1CCCN(CCOc2ccc(F)cc2)C1 (configuration not stated),7.62
11,O=C1CCC2(CCCN(CCn3cc(Cl)cn3)C2)CN1C1CCCC1 (configuration not stated),4.71
12,O=C(c1cncc(F)c1)N1CCC(c2ncc[nH]2)CC1,-1.39
13,CN(C(=O)CCc1cccs1)C1CCCN(C2Cc3ccccc3C2)C1 (configuration not stated),-4.49
14,CC(=O)N(C/C=C/c1ccccc1)CCO,4.64
15,COCc1ncc(CN2CC(Oc3c(C)cccc3C)C2)cn1,5.12
16,NC(=O)c1cc2c(nc1CCOc1ccc(F)cc1)CCC2,4.22
17,Cc1cc(C)n(CC(=O)N2CCCCC2CCc2cccs2)c(=O)n1 (configuration not stated),6.93
18,CCCn1cnnc1-c1nc2c([nH]1)CC(c1ccc(Cl)cc1)CNC2=O (configuration not stated),-31.1
19,CCCc1nc(CNC(=O)Cc2cc(C)no2)cs1,-11.5
20,COCc1cc(N(C)Cc2c(C)nn(C)c2C)n2nccc2n1,2.45
21,Fc1cc(Cl)cnc1N1CCCC(c2nccn2Cc2ccncc2)C1 (configuration not stated),-2
22,Cc1ccc(-c2cc(C(=O)N3CCCC3c3cccnc3)[nH]n2)o1 (configuration not stated),-1.41
23,Cc1ccc(OC2(C(=O)O)CCN(C(=O)CCc3ccco3)CC2)cc1,-8.06

row,Structure (SMILES),cytotoxicity at 10 µM [%]
1,CC(=O)N1CCCn2nc(CNS(=O)(=O)c3cc(C)cs3)cc2C1,-9.58
2,Cc1cc(F)ccc1OC1(C(=O)O)CCN(Cc2cccnc2N)CC1,-1.83
3,COc1ccc(CCNC(C)c2ccc3[nH]c(=O)[nH]c3c2)cc1OC (configuration not stated),-16.8
4,Cc1ccsc1CN(Cc1nc2c(cnn2C)c(=O)[nH]1)C(C)C,-7.27
5,Cc1noc(C)c1CNC(=O)N(C)C1CCN(c2ccccc2)C1=O (configuration not stated),-8.63
6,Cc1cc(CN2CCN(C(=O)NCc3ccco3)CC2)no1,-14.8
7,CC(C)Oc1ncccc1CNC(=O)N1CCCC1c1ccsc1 (configuration not stated),-8.25
8,Cc1ccc(NC2CCN(C(=O)c3cccc4c3ccn4C)CC2)nn1,-17.3
9,O=C(c1cc2ccccc2[nH]1)N1CCC(Nc2cccnn2)CC1,-16.9
10,CCOc1ncccc1CNC(=O)Nc1ccccc1,-4.87
11,Cc1cnn(CCNCc2nnc(-c3ccccc3)o2)c1,-10.4
12,CC(=O)Nc1nc(CN2CCOC(Cn3cccn3)C2)cs1 (configuration not stated),-5.69
13,CCN1CCN(C2CCN(Cc3nnc(C4CC4)o3)CC2)C1=O,1.75
14,Cc1c(Cl)c(CN2CCCC2Cn2cncn2)nc2ccccc12 (configuration not stated),-13.3
15,CCc1nc(C2CCCN2Cc2nc(Cc3ccccc3)no2)no1 (configuration not stated),3.12
16,Cn1cc(CCNC(=O)CCc2ccc3c(c2)OCO3)cn1,-7.15
17,CN1CC(=O)N(c2cccnc2)CC12CCN(C(=O)C1CCCCC1)C2 (configuration not stated),1.55
18,CC(=O)NCC(=O)N1Cc2nccn2CC(COc2cccnc2)C1 (configuration not stated),-2.6
19,Cn1nc(C2CCCN(Cc3cccc(F)c3)C2)c2nccnc21 (configuration not stated),-3.96
20,Cc1occc1C(=O)N1Cc2nccn2CC(CN2CCCC2)C1 (configuration not stated),-105
21,O=C(N1CCCC1)N1CCN(Cc2cccnc2)c2ncccc2C1,3.33
22,O=C(CO)N1CCC(F)(F)C2(CCN(c3ccccc3)C2)C1 (configuration not stated),13.8
23,O=C(c1ccnnc1)N1C[C@H]2CCC[C@@]2(COCc2ccccn2)C1,-78.7

row,Structure (SMILES),cytotoxicity at 10 µM [%]
1,O=C(c1ccncc1)N1CCOC2(COCCN(c3cccnc3)C2)C1 (configuration not stated),6.25
2,CO[C@@H]1CCN(c2ncc(F)cn2)[C@@H]2CN(Cc3cccnc3)C[C@@H]21,11.8
3,c1csc(CN2CCc3ncnc(C4CCOC4)c3CC2)n1 (configuration not stated),4.53
4,O=C1[C@H]2CN(Cc3ccco3)C[C@H]2CN1c1ccsc1,-71.9
5,O=C(O)[C@]12CCCN(C3CCOC3)C[C@H]1CN(c1ncccn1)C2 (some centres not stated),-97.4
6,Cn1cc(CN2CCC[C@]3(C[C@H](Oc4ncccc4F)CO3)C2)cn1,9.92
7,COCCN1C[C@@H]2[C@@H](OC)CCN(S(=O)(=O)c3cccnc3)[C@@H]2C1,-71.7
8,COc1cc(N2C[C@@H]3COC[C@]3(C(=O)NC3CC(F)(F)C3)C2)ncn1,14.7
9,Cc1cccc(CN2CCc3onc(Cn4cccc4)c3C2)n1,7.81
10,c1cncc(CN2CCn3c(Cn4cncn4)cnc3C2)c1,-70.9
11,CN(Cc1cn2c(n1)CN(Cc1ccsc1)CC2)Cc1ccco1,-78.5
12,O=C(c1cccnc1)N1CCn2cc(CN3CCCC3)nc2C1,-74.8
13,COc1cccc(CNc2c(C)nn(C(C)C)c2C)c1,-46.9
14,c1ccc(OC[C@@H]2CCC[C@@]23CNCCO3)nc1,9.93
15,Cc1csc(CN2CCn3c(COc4cccnc4)cnc3C2C)n1 (configuration not stated),-98.4
16,CN(Cc1ccco1)[C@@H]1CN(Cc2cccs2)C[C@@H]2CCCO[C@@H]21,3.65
17,Cn1nc(COc2cccnc2)c2c1CCN(Cc1ccco1)C2,-5.57
18,CCc1ccc(CN2CCN(C)c3ncccc3C2)o1,3.78
19,COCCN1CCN(S(=O)(=O)c2ccccc2)Cc2cccnc21,4.77
20,Cc1[nH]c(C2(N)CCCCC2)nc(=O)c1C,-0.846

# Source: ChEMBL document CHEMBL4513216, “Probing the Open Global Health Chemical Diversity Library for Multistage-Active Starting Points for Next-Generation Antimalarials” (ACS Infect Dis, 2020)
